Several values for one entry are separate records, joined by “and”; a condition that tells them apart may be missing. Identical values can stand only once. Activity calls are given as the source filed them. No cut-off for these calls is given here.
Experiments:
Type in all cases: nucleic-acid assay
[1] = system: dsDNA; test: Binding affinity to duplex 26 DNA (unknown origin) assessed as change in melting temperature at 1 uM by FRET
[2] = system: Quadruplex DNA; test: Binding affinity to 6-FAM labeled human proto-oncogene sequence FMycT G-quadruplex DNA assessed as change in melting temperature at 1 uM in presence of K+ buffer (1 mM KCl, 99 mM LiCl, 10 mM Li cacodylate) by FRET assay
Outline: (§1)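 FRET melting in duplicate. Dual-labelled oligo (6-FAM/TAMRA) at 0.2 μM with ligand at 1 μM, in 10 mM Li cacodylate pH 7.2. Buffer was 10 mM KCl + 90 mM LiCl for F21T and 1 mM KCl + 99 mM LiCl for FMycT. Sample annealed 90 °C 5 min, cooled to 4 °C overnight. Equilibrated 5 min at 25 °C, then ramped 0.5 °C/min to 95 °C. FAM read 492/516 nm, normalized; Tm taken at the fitted inflection point.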

[3] = system: Quadruplex DNA; test: Binding affinity to 6-FAM labeled human telomeric F21T G-quadruplex DNA assessed as change in melting temperature at 1 uM in K+ rich buffer (10 mM KCl, 90 mM LiCl, 10 mM Li cacodylate) by FRET assay; outline: as §1

Row | Activity [1] | ΔTm [2] [°C] | ΔTm [3] | SMILES
1 | inactive | 2.5 to 4.3 | 5 to 7 °C | c1cc(-c2cnc(-c3cccc(-c4cnco4)n3)o2)nc(-c2cnc(-c3cccc(-c4cnco4)n3)o2)c1
2 | inactive | 2.5 to 4.3 | 5 to 7 °C | CN(C)CCOc1cc(-c2cnc(-c3cccc(-c4cnco4)n3)o2)nc(-c2cnc(-c3cccc(-c4cnco4)n3)o2)c1
3 | inactive | 1.8 to 2.9 | 11.6 °C and 11 °C | CN(C)CCOc1cc(-c2ncc(-c3ccccn3)o2)nc(-c2ncc(-c3ccccn3)o2)c1
4 | inactive |  |  | c1ccc(-c2ncc(-c3cccc(-c4cnc(-c5ccccn5)o4)n3)o2)nc1
5 | inactive | 2.5 to 4.3 | 5 to 7 °C | c1cc(-c2cnco2)nc(-c2ncc(-c3cc(OCCN4CCCCC4)cc(-c4cnc(-c5cccc(-c6cnco6)n5)o4)n3)o2)c1
6 | inactive | 1.8 to 2.9 | 5.3 °C | c1ccc(-c2cnc(-c3cccc(-c4ncc(-c5ccccn5)o4)n3)o2)nc1

Source: ChEMBL document CHEMBL4257586, “Polyheteroaryl Oxazole/Pyridine-Based Compounds Selected in Vitro as G-Quadruplex Ligands Inhibit Rock Kinase and Exhibit Antiproliferative Activity” (J Med Chem, 2018)
